Laboratory results from ChEMBL document CHEMBL3526049 (Drug Metab Dispos, 2012).

Legend:
Type in all cases: ADME, organism-based
[1] = Cmax in BCRP knockout Sprague-Dawley rat at 20 mg/kg, po by LC-MS/MS analysis; design: dose 20 mg/kg, route oral; conditions: in vivo
In short: (§1)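 Male Sprague-Dawley knockout or age/weight-matched wild-type rats with femoral artery and vein cannulas. Crossover design: day 0 i.v. bolus 5 mg/kg sulfasalazine in water at pH 9–10, then day 3 gavage 20 mg/kg in 0.5% carboxymethyl cellulose/PBS pH 7.4. Arterial plasma was sampled to 24 h. Sulfasalazine and sulfapyridine were measured by LC-MS/MS (1–5000 ng/ml). Parameters are noncompartmental; n = 4–8, mean ± S.D.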

[2] = Volume of distribution at steady state in BCRP knockout Sprague-Dawley rat at 5 mg/kg, iv by LC-MS/MS analysis; design: dose 5 mg/kg, route intravenous; conditions: in vivo, read-out: Vdss
In short: (§2)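 Male Sprague-Dawley knockout rats or wild-type rats matched for age and weight, with femoral artery and vein cannulas. Crossover design: sulfasalazine 5 mg/kg iv bolus (water, pH 9–10) on day 0, then 20 mg/kg oral gavage (0.5% carboxymethyl cellulose in PBS, pH 7.4) on day 3. Arterial plasma collected 0–24 h. Sulfasalazine and sulfapyridine measured by LC-MS/MS; noncompartmental parameters; mean ± S.D., n = 4 to 8.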

[3] = AUC (infinity) in wild-type Wistar rat at 5 mg/kg, po by LC-MS/MS analysis; design: time infinity, dose 5 mg/kg, route oral; conditions: plasma
[4] = AUC (infinity) in wild-type Sprague-Dawley rat at 20 mg/kg, po by LC-MS/MS analysis; design: time infinity, dose 20 mg/kg, route oral; conditions: plasma; in short: as §1
[5] = Tmax in MRP2-deficient Wistar rat at 5 mg/kg, po by LC-MS/MS analysis; design: dose 5 mg/kg, route oral; conditions: in vivo
[6] = Oral bioavailability in wild-type Sprague-Dawley rat at 20 mg/kg by LC-MS/MS analysis; conditions: in vivo; in short: as §2
[7] = Half life in wild-type Wistar rat at 5 mg/kg, iv by LC-MS/MS analysis; design: dose 5 mg/kg, route intravenous; conditions: in vivo
In short: (§3)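 Male Wistar wild-type rats and Mrp2-deficient TR⁻ rats with femoral artery and vein cannulas. Sulfasalazine given as an iv bolus (5 mg/kg, water at pH 9–10) and by oral gavage, each followed by arterial plasma sampling over 24 h. Sulfasalazine and sulfapyridine measured by LC-MS/MS; noncompartmental parameters; mean ± S.D., n = 3.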

[8] = Tmax in wild-type Wistar rat at 5 mg/kg, po by LC-MS/MS analysis; design: dose 5 mg/kg, route oral; conditions: in vivo
[9] = Clearance in wild-type Sprague-Dawley rat at 5 mg/kg, iv by LC-MS/MS analysis; design: dose 5 mg/kg, route intravenous; conditions: in vivo; in short: as §1
[10] = Cmax in MRP2-deficient Wistar rat at 5 mg/kg, po by LC-MS/MS analysis; design: dose 5 mg/kg, route oral; conditions: in vivo
[11] = Half life in MRP2 knockout Sprague-Dawley rat at 20 mg/kg, po by LC-MS/MS analysis; design: dose 20 mg/kg, route oral; conditions: in vivo; in short: as §2
[12] = Clearance in MDR1A knockout Sprague-Dawley rat at 5 mg/kg, iv by LC-MS/MS analysis; design: dose 5 mg/kg, route intravenous; conditions: in vivo; in short: as §1
[13] = Volume of distribution at steady state in MDR1A knockout Sprague-Dawley rat at 5 mg/kg, iv by LC-MS/MS analysis; design: dose 5 mg/kg, route intravenous; conditions: in vivo, read-out: Vdss; in short: as §2
[14] = Cmax in MDR1A knockout Sprague-Dawley rat at 20 mg/kg, po by LC-MS/MS analysis; design: dose 20 mg/kg, route oral; conditions: in vivo; in short: as §1
[15] = AUC (infinity) in BCRP knockout Sprague-Dawley rat at 20 mg/kg, po by LC-MS/MS analysis; design: time infinity, dose 20 mg/kg, route oral; conditions: plasma; in short: as §1
[16] = Oral bioavailability in BCRP knockout Sprague-Dawley rat at 20 mg/kg by LC-MS/MS analysis; conditions: in vivo; in short: as §2
[17] = Tmax in BCRP knockout Sprague-Dawley rat at 20 mg/kg, po by LC-MS/MS analysis; design: dose 20 mg/kg, route oral; conditions: in vivo
In short: (§4)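 Male Sprague-Dawley rats (knockout or wild type, matched for age and weight) with femoral artery and vein cannulas, recovered ≥2 days. In an i.v./oral crossover with a 3-day washout, sulfasalazine was given by oral gavage at 20 mg/kg in 0.5% carboxymethyl cellulose/PBS pH 7.4. Arterial plasma was sampled 0–24 h and analysed by LC-MS/MS (1–5000 ng/ml). Noncompartmental analysis; n = 4 to 8.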

[18] = Half life in MRP2-deficient Wistar rat at 5 mg/kg, iv by LC-MS/MS analysis; design: dose 5 mg/kg, route intravenous; conditions: in vivo; in short: as §3
[19] = AUC (infinity) in BCRP knockout Sprague-Dawley rat at 5 mg/kg, iv by LC-MS/MS analysis; design: time infinity, dose 5 mg/kg, route intravenous; conditions: plasma; in short: as §1
[20] = Volume of distribution at steady state in wild-type Wistar rat at 5 mg/kg, iv by LC-MS/MS analysis; design: dose 5 mg/kg, route intravenous; conditions: in vivo, read-out: Vdss; in short: as §3
[21] = AUC (infinity) in MRP2 knockout Sprague-Dawley rat at 5 mg/kg, iv by LC-MS/MS analysis; design: time infinity, dose 5 mg/kg, route intravenous; conditions: plasma; in short: as §1
[22] = Tmax in wild-type Sprague-Dawley rat at 20 mg/kg, po by LC-MS/MS analysis; design: dose 20 mg/kg, route oral; conditions: in vivo; in short: as §4
[23] = Half life in MRP2 knockout Sprague-Dawley rat at 5 mg/kg, iv by LC-MS/MS analysis; design: dose 5 mg/kg, route intravenous; conditions: in vivo; in short: as §2
[24] = Cmax in MRP2 knockout Sprague-Dawley rat at 20 mg/kg, po by LC-MS/MS analysis; design: dose 20 mg/kg, route oral; conditions: in vivo; in short: as §1
[25] = Half life in wild-type Wistar rat at 5 mg/kg, po by LC-MS/MS analysis; design: dose 5 mg/kg, route oral; conditions: in vivo; in short: as §3
[26] = Half life in BCRP knockout Sprague-Dawley rat at 5 mg/kg, iv by LC-MS/MS analysis; design: dose 5 mg/kg, route intravenous; conditions: in vivo; in short: as §2
[27] = Clearance in wild-type Wistar rat at 5 mg/kg, iv by LC-MS/MS analysis; design: dose 5 mg/kg, route intravenous; conditions: in vivo
In short: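 Male Wistar wild-type or Mrp2-deficient TR⁻ rats with femoral artery and vein cannulas. Sulfasalazine was given as a 5 mg/kg i.v. bolus and as a 20 mg/kg oral dose. Arterial plasma was sampled to 24 h and analysed for parent and sulfapyridine by LC-MS/MS. Noncompartmental parameters; n = 3, mean ± S.D.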

[28] = Half life in wild-type Sprague-Dawley rat at 20 mg/kg, po by LC-MS/MS analysis; design: dose 20 mg/kg, route oral; conditions: in vivo; in short: as §2
[29] = Clearance in MRP2 knockout Sprague-Dawley rat at 5 mg/kg, iv by LC-MS/MS analysis; design: dose 5 mg/kg, route intravenous; conditions: in vivo; in short: as §1
[30] = Volume of distribution at steady state in MRP2-deficient Wistar rat at 5 mg/kg, iv by LC-MS/MS analysis; design: dose 5 mg/kg, route intravenous; conditions: in vivo, read-out: Vdss; in short: as §3
[31] = Cmax in wild-type Wistar rat at 5 mg/kg, po by LC-MS/MS analysis; design: dose 5 mg/kg, route oral; conditions: in vivo
[32] = Oral bioavailability in BCRP knockout […]; conditions: in vivo
[33] = AUC (infinity) in MRP2-deficient Wistar rat at 5 mg/kg, po by LC-MS/MS analysis; design: time infinity, dose 5 mg/kg, route oral; conditions: plasma
[34] = Half life in BCRP knockout Sprague-Dawley rat at 20 mg/kg, po by LC-MS/MS analysis; design: dose 20 mg/kg, route oral; conditions: in vivo; in short: as §2
[35] = Half life in MDR1A knockout Sprague-Dawley rat at 5 mg/kg, iv by LC-MS/MS analysis; design: dose 5 mg/kg, route intravenous; conditions: in vivo; in short: as §2
[36] = Half life in MRP2-deficient Wistar rat at 5 mg/kg, po by LC-MS/MS analysis; design: dose 5 mg/kg, route oral; conditions: in vivo; in short: as §3
[37] = Half life in MDR1A knockout Sprague-Dawley rat at 20 mg/kg, po by LC-MS/MS analysis; design: dose 20 mg/kg, route oral; conditions: in vivo; in short: as §2

Cmax [1]: 3870 ng/mL
Vd [2]: 0.408 L/kg
AUC(0-inf) [3]: 1810 ng·h/mL
AUC(0-inf) [4]: 562 ng·h/mL
Tmax [5]: 0.25 h
bioavailability [6]: 1.4%
half-life [7]: 1.5 h
Tmax [8]: 0.5 h
clearance [9]: 10.4 mL/min/kg
Cmax [10]: 144 ng/mL
half-life [11]: 3.8 h
clearance [12]: 13.5 mL/min/kg
Vd [13]: 0.285 L/kg
Cmax [14]: 213 ng/mL
AUC(0-inf) [15]: 13100 ng·h/mL
bioavailability [16]: 30%
Tmax [17]: 0.6 h
half-life [18]: 4 h
AUC(0-inf) [19]: 10700 ng·h/mL
Vd [20]: 0.244 L/kg
AUC(0-inf) [21]: 4320 ng·h/mL
Tmax [22]: 0.25 h
half-life [23]: 4.3 h
Cmax [24]: 320 ng/mL
half-life [25]: 2.1 h
half-life [26]: 1.4 h
clearance [27]: 6.8 mL/min/kg
half-life [28]: 2.6 h
clearance [29]: 22 mL/min/kg
Vd [30]: 0.839 L/kg
Cmax [31]: 490 ng/mL
bioavailability [32]: 37%
AUC(0-inf) [33]: 462 ng·h/mL
half-life [34]: 1.9 h
half-life [35]: 1 h
half-life [36]: 2.3 h
half-life [37]: 2.3 h
SMILES: O=C(O)c1cc(/N=N/c2ccc(S(=O)(=O)Nc3ccccn3)cc2)ccc1O [SULFASALAZINE]
